We go through 22 compounds from ChEMBL document CHEMBL1938247, “Synthesis and evaluation of inhibitors of bacterial drug efflux pumps of the major facilitator superfamily” (2011).

In brackets after ≈: the same amount, converted by molar mass. Activity calls are given as the source filed them. Where a SMILES comes first, the peptide text is derived from it. [ ]: non-standard residue; d: D form. The star is where a group is joined. ξ: configuration not given here. ξhPhe = NC(CCc1ccccc1)C(=O)O; βNA = c1ccc2cc(N*)ccc2c1

Assay [1] has as its system Streptomyces coelicolor. Briefly: Antibacterial activity against Streptomyces coelicolor overexpressing cmlR1 at 25 ug/mL after 48 hrs. The assay is classed as functional, organism-based. The method in brief:
(§1)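 Host strains were the cmlR1/cmlR2 double-null S. coelicolor carrying cmlR1 or cmlR2 under a strong constitutive promoter, selected for hygromycin resistance. Growth was checked on Difco nutrient agar containing 25 μg/mL test compound alone, with plates kept at 30 °C.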

Assay [2] concerns Streptomyces coelicolor. Briefly: Antibacterial activity against cmlR2-deficient Streptomyces coelicolor at 25 ug/mL after 48 hrs. In kind it is functional, organism-based. The method in brief:
(§2)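 Strains: wild-type S. coelicolor, or PCR-targeted null mutants lacking cmlR1, cmlR2 or both. Inhibitors HPLC-purified before testing; inhibitor alone at 25 μg/mL also checked for intrinsic toxicity.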

Assay [3] relates to Streptomyces coelicolor. Briefly: Antibacterial activity against cmlR1-deficient Streptomyces coelicolor at 25 ug/mL after 48 hrs. In kind it is functional, organism-based. The procedure, abridged: as §2
Assay [4] relates to Streptomyces coelicolor. Briefly: Inhibition of cmlR1 overexpressed in Streptomyces coelicolor assessed as potentiation of chloramphenicol-induced antibacterial activity measuring reduction in MIC of chloramphenicol at 25 ug/mL after 48 hrs relative to control. The procedure, abridged: (§3)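 The cmlR1/cmlR2 double-null S. coelicolor strain was engineered to over-express cmlR1 or cmlR2 from a strong constitutive promoter. Spores (1 μL of a 10⁸ cfu/μL stock) were patched on Difco nutrient agar with 25 μg/mL inhibitor and varying chloramphenicol, then incubated at 30 °C. The chloramphenicol MIC (μg/mL) was read, and fold-potentiation was taken relative to the MIC without inhibitor.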

Assay [5] concerns Streptomyces coelicolor. The experiment in a line: Antibacterial activity against Streptomyces coelicolor after 48 hrs. In kind it is functional.
Assay [6] concerns Streptomyces coelicolor. The experiment in a line: Antibacterial activity against cmlR1 and cmlR2-deficient Streptomyces coelicolor at 25 ug/mL after 48 hrs. The assay is classed as functional, organism-based. The procedure, abridged:
as §2

Assay [7] relates to Streptomyces coelicolor. Briefly: Potentiation of chloramphenicol-induced antibacterial activity against Streptomyces coelicolor at 25 ug/mL after 48 hrs relative to control. The assay is classed as functional. The procedure, abridged:
(§4)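 1 μL of a 10⁸ cfu/μL spore stock patched per plate; incubated at 30 °C. Strains: wild-type S. coelicolor, or PCR-targeted null mutants lacking cmlR1, cmlR2 or both. Reference efflux inhibitor MC-207,110 (Phe-Arg-β-naphthylamide) tested at the same 25 μg/mL.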

Assay [8] relates to Streptomyces coelicolor. Briefly: Inhibition of cmlR2 overexpressed in Streptomyces coelicolor assessed as potentiation of chloramphenicol-induced antibacterial activity measuring reduction in MIC of chloramphenicol at 25 ug/mL after 48 hrs relative to control. The procedure, abridged: as §3
Assay [9] relates to Streptomyces coelicolor. The experiment in a line: Potentiation of chloramphenicol-induced antibacterial activity against Streptomyces coelicolor at 25 ug/mL after 48 hrs relative to MC-207,110. In kind it is functional. The method in brief: as §4
The subject of assay [10] is Streptomyces coelicolor. Briefly: Potentiation of chloramphenicol-induced antibacterial activity against cmlR1 and cmlR2-deficient Streptomyces coelicolor at 25 ug/mL after 48 hrs relative to control. In kind it is functional. The method in brief:
as §4

Assay [11] has as its system Streptomyces coelicolor. The experiment in a line: Antibacterial activity against Streptomyces coelicolor overexpressing cmlR2 at 25 ug/mL after 48 hrs. The assay is classed as functional, organism-based. The method in brief:
as §1

The subject of assay [12] is Streptomyces coelicolor. Briefly: Potentiation of chloramphenicol-induced antibacterial activity against cmlR2-deficient Streptomyces coelicolor at 25 ug/mL after 48 hrs relative to control. In kind it is functional. The procedure, abridged: as §4
Assay [13] has as its system Streptomyces coelicolor. Briefly: Potentiation of chloramphenicol-induced antibacterial activity against cmlR1-deficient Streptomyces coelicolor at 25 ug/mL after 48 hrs relative to control. In kind it is functional. The procedure, abridged: as §4
In assay [14] the test system is Streptomyces coelicolor. Briefly: Antibacterial activity against Streptomyces coelicolor at 25 ug/mL after 48 hrs. In kind it is functional, organism-based. The procedure, abridged: as §2

Turning to `NCCC[C@H](N)C(=O)N[C@H](CCc1ccccc1)C(=O)Nc1ccc2ccccc2c1`, the outcome in the assay with Streptomyces coelicolor [1], in the assay with Streptomyces coelicolor [2], with Streptomyces coelicolor [3], in the assay with Streptomyces coelicolor [6], with Streptomyces coelicolor [11] and in the assay on Streptomyces coelicolor [14] was inactive. Besides, the fold change (FC) worked out at 3.5 in the assay on Streptomyces coelicolor [4]; 7.2 with Streptomyces coelicolor [7]; 7.3 in the assay with Streptomyces coelicolor [8]; 3 in the assay on Streptomyces coelicolor [9]; 1.8 in the assay with Streptomyces coelicolor [10]; 2.4 in the assay with Streptomyces coelicolor [12]. In addition, the “fold change (FC)” value with Streptomyces coelicolor [13] was 3.3. In the assay with Streptomyces coelicolor [5], this compound returned an MIC of 9 mg/L (≈ 21.5 µM).

The compound `NCCC[C@H](N)C(=O)NC(CCc1ccccc1)C(=O)Nc1ccc2ccccc2c1` (mixture of isomers) returned an MIC against Streptomyces coelicolor [5] of 10 mg/L. Also, the “fold change (FC)” value with Streptomyces coelicolor [7] amounted to 6.5. The outcome in the assay with Streptomyces coelicolor [14] was inactive.

Take `CN(C(=O)[C@H](N)CCCN)C(CCc1ccccc1)C(=O)Nc1ccc2ccccc2c1` (stereo partly drawn): the outcome with Streptomyces coelicolor [7] was Active. The outcome in the assay on Streptomyces coelicolor [14] was inactive.

For `N=C(N)NCCC[C@H](NC(=O)[C@@H](N)Cc1ccccc1)C(=O)Nc1ccc2ccccc2c1` [PABETAN] (H-Phe-Arg-βNA), in the assay on Streptomyces coelicolor [5], inhibition of growth (MIC) required 25 mg/L (≈ 56 µM). For the same compound, the “fold change (FC)” value with Streptomyces coelicolor [7] is listed as 2.6. The outcome with Streptomyces coelicolor [14] was inactive.

In the case of `NCCC[C@@H](N)C(=O)OC(CCc1ccccc1)C(=O)Nc1ccc2ccccc2c1` (stereo partly drawn), the result in the assay on Streptomyces coelicolor [14] was inactive.

Regarding `NCCCCC(=O)NC(CCc1ccccc1)C(=O)Nc1ccc2ccccc2c1` (stereo not drawn), the outcome with Streptomyces coelicolor [7] was Active. The outcome with Streptomyces coelicolor [14] was inactive.

Take `NCCC[C@@H](N)C(=O)NC(CCc1ccccc1)C(=O)NCc1ccccc1` (stereo partly drawn): the result in the assay on Streptomyces coelicolor [7] was Active. Moreover, the outcome in the assay on Streptomyces coelicolor [14] was inactive.

As for `NCCC[C@@H](N)C(=O)NC(C(=O)Nc1ccc2ccccc2c1)c1ccc([N+](=O)[O-])cc1` (stereo partly drawn), the result in the assay with Streptomyces coelicolor [7] was Active. Further, the outcome in the assay on Streptomyces coelicolor [14] was inactive.

Turning to `NCCC[C@@H](N)C(=O)NC(C(=O)Nc1ccc2ccccc2c1)c1ccccc1` (stereo partly drawn), in the assay with Streptomyces coelicolor [7], the outcome was Active. Besides, in the assay on Streptomyces coelicolor [14], the outcome was inactive.

Take `NCCC[C@@H](N)C(=O)NC(CCc1ccccc1)C(=O)Nc1ccc2ccccc2c1` (mixture of isomers): in the assay with Streptomyces coelicolor [5], the lowest concentration to inhibit growth (MIC) was 10 mg/L. Also, in the assay with Streptomyces coelicolor [7], the “fold change (FC)” value worked out at 6.5. For the same compound, the outcome in the assay with Streptomyces coelicolor [14] was inactive.

On to `NCCCCCC(=O)NC(CCc1ccccc1)C(=O)Nc1ccc2ccccc2c1` (stereo not drawn), for which the result with Streptomyces coelicolor [7] was Active. Moreover, in the assay on Streptomyces coelicolor [14], the outcome was inactive.

Regarding `CCCCNC(=O)C(CCc1ccccc1)NC(=O)[C@H](N)CCCN` (stereo partly drawn), the result in the assay on Streptomyces coelicolor [7] and in the assay with Streptomyces coelicolor [14] was inactive.

For the compound `NCCC[C@@H](N)C(=O)NC(C(=O)Nc1ccc2ccccc2c1)c1ccco1` (stereo partly drawn), the outcome with Streptomyces coelicolor [14] was inactive.

Regarding `NCC(=O)NC(CCc1ccccc1)C(=O)Nc1ccc2ccccc2c1` (stereo not drawn) (H-Gly-[ξhPhe]-βNA), the result in the assay on Streptomyces coelicolor [7] was Active. In addition, the outcome in the assay on Streptomyces coelicolor [14] was inactive.

Regarding `CC(C)(C)NC(=O)C(CCc1ccccc1)NC(=O)[C@H](N)CCCN` (stereo partly drawn), the outcome in the assay with Streptomyces coelicolor [7] and in the assay on Streptomyces coelicolor [14] was inactive.

With `NCCC[C@@H](N)C(=O)NC(CCc1ccccc1)C(=O)Nc1cnc2ccccc2c1` (mixture of isomers), the MIC in the assay with Streptomyces coelicolor [5] is greater than 40 mg/L. For the same compound, in the assay with Streptomyces coelicolor [14], the outcome was inactive.

As to `NCCC[C@@H](N)C(=O)NC(CCc1ccccc1)C(=O)NC1CCCCC1` (stereo partly drawn), the result in the assay with Streptomyces coelicolor [7] and with Streptomyces coelicolor [14] was inactive.

With `NCCC(=O)NC(CCc1ccccc1)C(=O)Nc1ccc2ccccc2c1` (stereo not drawn), the outcome in the assay on Streptomyces coelicolor [7] was Active. Further, in the assay on Streptomyces coelicolor [14], the result was inactive.

Turning to `NCCC[C@H](N)C(=O)N[C@@H](CCc1ccccc1)C(=O)Nc1ccc2ccccc2c1`, the MIC in the assay on Streptomyces coelicolor [5] is 11 mg/L (≈ 26.3 µM). In addition, the “fold change (FC)” value in the assay on Streptomyces coelicolor [7] is recorded as 5.9. Further, the outcome in the assay on Streptomyces coelicolor [14] was inactive.

For the compound `NCCC[C@H](N)C(=O)NC(CCc1ccccc1)C(=O)Nc1cnc2ccccc2c1` (mixture of isomers), the MIC in the assay with Streptomyces coelicolor [5] was greater than 40 mg/L. Besides, the result with Streptomyces coelicolor [14] was inactive.

As to `CC(C)C(NC(=O)[C@H](N)CCCN)C(=O)Nc1ccc2ccccc2c1` (stereo partly drawn), the outcome with Streptomyces coelicolor [7] was Active. Also, the outcome in the assay on Streptomyces coelicolor [14] was inactive.

In the case of `COc1ccc(C(NC(=O)[C@H](N)CCCN)C(=O)Nc2ccc3ccccc3c2)cc1` (stereo partly drawn), in the assay with Streptomyces coelicolor [7], the outcome was Active. In addition, in the assay on Streptomyces coelicolor [14], the outcome was inactive.

As usually defined, the MIC is the smallest concentration in the dilution series that meets the test's criterion for growth inhibition.
